# ChEMBL document CHEMBL3044834, “Novel protoporphyrinogen oxidase inhibitors: 3H-pyrazolo[3,4-d][1,2,3]triazin-4-one derivatives” (J Agric Food Chem, 2008)
# Experiments:
# Type in all cases: functional
# Digitaria sanguinalis [1] = test: Herbicidal activity against Digitaria sanguinalis (hairy crabgrass) assessed as inhibition of fresh weed plant weight at 93.75 g/ha using post-emergence treatment protocol
# Outline: (§1)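 Test compounds made up as emulsions by dissolving in 100 µL N,N-dimethylformamide, then adding a little Tween 20 and water. For post-emergence, weed seedlings at one leaf and one stem were sprayed at the same rates as the pre-emergence test. Fresh weight was recorded 15 days after treatment and expressed as percent inhibition versus controls. All treatments were run in triplicate.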
# Digitaria sanguinalis [2] = test: Herbicidal activity against Digitaria sanguinalis (hairy crabgrass) assessed as inhibition of fresh weed plant weight at 750 g/ha using post-emergence treatment protocol; outline: as §1
# Digitaria sanguinalis [3] = test: Herbicidal activity against Digitaria sanguinalis (hairy crabgrass) assessed as inhibition of fresh weed plant weight at 1500 g/ha using pre-emergence treatment protocol
# [4] = system: Brassica rapa subsp. oleifera; test: Herbicidal activity against Brassica rapa subsp. oleifera assessed as inhibition of fresh weed plant weight at 750 g/ha using post-emergence treatment protocol; outline: as §1
# [5] = system: Brassica rapa subsp. oleifera; test: Herbicidal activity against Brassica rapa subsp. oleifera assessed as inhibition of fresh weed plant weight at 93.75 g/ha using post-emergence treatment protocol; outline: as §1
# [6] = system: Brassica rapa subsp. oleifera; test: Herbicidal activity against Brassica rapa subsp. oleifera assessed as inhibition of fresh weed plant weight at 750 g/ha using pre-emergence treatment protocol
# Amaranthus retroflexus [7] = test: Herbicidal activity against Amaranthus retroflexus assessed as inhibition of fresh weed plant weight at 1500 g/ha using post-emergence treatment protocol; outline: as §1
# Digitaria sanguinalis [8] = test: Herbicidal activity against Digitaria sanguinalis (hairy crabgrass) assessed as inhibition of fresh weed plant weight at 750 g/ha using pre-emergence treatment protocol
# [9] = system: Brassica rapa subsp. oleifera; test: Herbicidal activity against Brassica rapa subsp. oleifera assessed as inhibition of fresh weed plant weight at 22.5 g/ha using pre-emergence treatment protocol
# Amaranthus retroflexus [10] = test: Herbicidal activity against Amaranthus retroflexus assessed as inhibition of fresh weed plant weight at 187.5 g/ha using post-emergence treatment protocol; outline: as §1
# Amaranthus retroflexus [11] = test: Herbicidal activity against Amaranthus retroflexus assessed as inhibition of fresh weed plant weight at 750 g/ha using post-emergence treatment protocol; outline: as §1
# Echinochloa crus-galli [12] = test: Herbicidal activity against Echinochloa crus-galli (barnyard grass) assessed as inhibition of fresh weed plant weight at 750 g/ha using post-emergence treatment protocol; outline: as §1
# Amaranthus retroflexus [13] = test: Herbicidal activity against Amaranthus retroflexus assessed as inhibition of fresh weed plant weight at 187.5 g/ha using pre-emergence treatment protocol
# Amaranthus retroflexus [14] = test: Herbicidal activity against Amaranthus retroflexus assessed as inhibition of fresh weed plant weight at 375 g/ha using pre-emergence treatment protocol
# Amaranthus retroflexus [15] = test: Herbicidal activity against Amaranthus retroflexus assessed as inhibition of fresh weed plant weight at 22.5 g/ha using pre-emergence treatment protocol
# Digitaria sanguinalis [16] = test: Herbicidal activity against Digitaria sanguinalis (hairy crabgrass) assessed as inhibition of fresh weed plant weight at 22.5 g/ha using pre-emergence treatment protocol
# Echinochloa crus-galli [17] = test: Herbicidal activity against Echinochloa crus-galli (barnyard grass) assessed as inhibition of fresh weed plant weight at 1500 g/ha using post-emergence treatment protocol; outline: as §1
# Echinochloa crus-galli [18] = test: Herbicidal activity against Echinochloa crus-galli (barnyard grass) assessed as inhibition of fresh weed plant weight at 187.5 g/ha using post-emergence treatment protocol; outline: as §1
# Echinochloa crus-galli [19] = test: Herbicidal activity against Echinochloa crus-galli (barnyard grass) assessed as inhibition of fresh weed plant weight at 22.5 g/ha using pre-emergence treatment protocol; outline: as §1
# [20] = system: Brassica rapa subsp. oleifera; test: Herbicidal activity against Brassica rapa subsp. oleifera assessed as inhibition of fresh weed plant weight at 375 g/ha using post-emergence treatment protocol; outline: as §1
# Amaranthus retroflexus [21] = test: Herbicidal activity against Amaranthus retroflexus assessed as inhibition of fresh weed plant weight at 375 g/ha using post-emergence treatment protocol; outline: as §1
# Echinochloa crus-galli [22] = test: Herbicidal activity against Echinochloa crus-galli (barnyard grass) assessed as inhibition of fresh weed plant weight at 750 g/ha using pre-emergence treatment protocol
# Digitaria sanguinalis [23] = test: Herbicidal activity against Digitaria sanguinalis (hairy crabgrass) assessed as inhibition of fresh weed plant weight at 187.5 g/ha using post-emergence treatment protocol; outline: as §1
# Digitaria sanguinalis [24] = test: Herbicidal activity against Digitaria sanguinalis (hairy crabgrass) assessed as inhibition of fresh weed plant weight at 45 g/ha using pre-emergence treatment protocol
# [25] = system: Brassica rapa subsp. oleifera; test: Herbicidal activity against Brassica rapa subsp. oleifera assessed as inhibition of fresh weed plant weight at 45 g/ha using pre-emergence treatment protocol
# Digitaria sanguinalis [26] = test: Herbicidal activity against Digitaria sanguinalis (hairy crabgrass) assessed as inhibition of fresh weed plant weight at 375 g/ha using post-emergence treatment protocol; outline: as §1
# Echinochloa crus-galli [27] = test: Herbicidal activity against Echinochloa crus-galli (barnyard grass) assessed as inhibition of fresh weed plant weight at 93.75 g/ha using pre-emergence treatment protocol
# [28] = system: Brassica rapa subsp. oleifera; test: Herbicidal activity against Brassica rapa subsp. oleifera assessed as inhibition of fresh weed plant weight at 1500 g/ha using post-emergence treatment protocol; outline: as §1
# [29] = system: Brassica rapa subsp. oleifera; test: Herbicidal activity against Brassica rapa subsp. oleifera assessed as inhibition of fresh weed plant weight at 375 g/ha using pre-emergence treatment protocol
# Digitaria sanguinalis [30] = test: Herbicidal activity against Digitaria sanguinalis (hairy crabgrass) assessed as inhibition of fresh weed plant weight at 1500 g/ha using post-emergence treatment protocol; outline: as §1
# Amaranthus retroflexus [31] = test: Herbicidal activity against Amaranthus retroflexus assessed as inhibition of fresh weed plant weight at 93.75 g/ha using pre-emergence treatment protocol
# [32] = system: Brassica rapa subsp. oleifera; test: Herbicidal activity against Brassica rapa subsp. oleifera assessed as inhibition of fresh weed plant weight at 187.5 g/ha using post-emergence treatment protocol; outline: as §1
# Amaranthus retroflexus [33] = test: Herbicidal activity against Amaranthus retroflexus assessed as inhibition of fresh weed plant weight at 750 g/ha using pre-emergence treatment protocol; outline: as §1
# Echinochloa crus-galli [34] = test: Herbicidal activity against Echinochloa crus-galli (barnyard grass) assessed as inhibition of fresh weed plant weight at 187.5 g/ha using pre-emergence treatment protocol; outline: as §1
# Echinochloa crus-galli [35] = test: Herbicidal activity against Echinochloa crus-galli (barnyard grass) assessed as inhibition of fresh weed plant weight at 375 g/ha using post-emergence treatment protocol; outline: as §1
# Amaranthus retroflexus [36] = test: Herbicidal activity against Amaranthus retroflexus assessed as inhibition of fresh weed plant weight at 45 g/ha using pre-emergence treatment protocol
# Digitaria sanguinalis [37] = test: Herbicidal activity against Digitaria sanguinalis (hairy crabgrass) assessed as inhibition of fresh weed plant weight at 375 g/ha using pre-emergence treatment protocol
# Amaranthus retroflexus [38] = test: Herbicidal activity against Amaranthus retroflexus assessed as inhibition of fresh weed plant weight at 1500 g/ha using pre-emergence treatment protocol
# Echinochloa crus-galli [39] = test: Herbicidal activity against Echinochloa crus-galli (barnyard grass) assessed as inhibition of fresh weed plant weight at 375 g/ha using pre-emergence treatment protocol; outline: as §1
# Echinochloa crus-galli [40] = test: Herbicidal activity against Echinochloa crus-galli (barnyard grass) assessed as inhibition of fresh weed plant weight at 1500 g/ha using pre-emergence treatment protocol
# Echinochloa crus-galli [41] = test: Herbicidal activity against Echinochloa crus-galli (barnyard grass) assessed as inhibition of fresh weed plant weight at 45 g/ha using pre-emergence treatment protocol
# Amaranthus retroflexus [42] = test: Herbicidal activity against Amaranthus retroflexus assessed as inhibition of fresh weed plant weight at 93.75 g/ha using post-emergence treatment protocol; outline: as §1
# Digitaria sanguinalis [43] = test: Herbicidal activity against Digitaria sanguinalis (hairy crabgrass) assessed as inhibition of fresh weed plant weight at 93.75 g/ha using pre-emergence treatment protocol
# Echinochloa crus-galli [44] = test: Herbicidal activity against Echinochloa crus-galli (barnyard grass) assessed as inhibition of fresh weed plant weight at 93.75 g/ha using post-emergence treatment protocol; outline: as §1
# [45] = system: Brassica rapa subsp. oleifera; test: Herbicidal activity against Brassica rapa subsp. oleifera assessed as inhibition of fresh weed plant weight at 187.5 g/ha using pre-emergence treatment protocol
# Digitaria sanguinalis [46] = test: Herbicidal activity against Digitaria sanguinalis (hairy crabgrass) assessed as inhibition of fresh weed plant weight at 187.5 g/ha using pre-emergence treatment protocol
# [47] = system: Brassica rapa subsp. oleifera; test: Herbicidal activity against Brassica rapa subsp. oleifera assessed as inhibition of fresh weed plant weight at 1500 g/ha using pre-emergence treatment protocol
# [48] = system: Brassica rapa subsp. oleifera; test: Herbicidal activity against Brassica rapa subsp. oleifera assessed as inhibition of fresh weed plant weight at 93.75 g/ha using pre-emergence treatment protocol
smiles,measurement,setting,value
C#CCN1C(=O)COc2cc(F)c(-n3nnc4c(cnn4CC=C)c3=O)cc21,inhibition at 93.75 g/ha,Digitaria sanguinalis [1],0%
same,inhibition at 750 g/ha,Digitaria sanguinalis [2],16.7%
same,inhibition at 1500 g/ha,Digitaria sanguinalis [3],100%
same,inhibition at 750 g/ha,[4],100%
same,inhibition at 93.75 g/ha,[5],18.5%
same,inhibition at 750 g/ha,[6],100%
same,inhibition at 1500 g/ha,Amaranthus retroflexus [7],100%
same,inhibition at 750 g/ha,Digitaria sanguinalis [8],100%
same,inhibition at 22.5 g/ha,[9],22.3%
same,inhibition at 187.5 g/ha,Amaranthus retroflexus [10],5.8%
same,inhibition at 750 g/ha,Amaranthus retroflexus [11],100%
same,inhibition at 750 g/ha,Echinochloa crus-galli [12],51.6%
same,inhibition at 187.5 g/ha,Amaranthus retroflexus [13],100%
same,inhibition at 375 g/ha,Amaranthus retroflexus [14],100%
same,inhibition at 22.5 g/ha,Amaranthus retroflexus [15],76.6%
same,inhibition at 22.5 g/ha,Digitaria sanguinalis [16],0%
same,inhibition at 1500 g/ha,Echinochloa crus-galli [17],85.2%
same,inhibition at 187.5 g/ha,Echinochloa crus-galli [18],27.8%
same,inhibition at 22.5 g/ha,Echinochloa crus-galli [19],25.1%
same,inhibition at 375 g/ha,[20],100%
same,inhibition at 375 g/ha,Amaranthus retroflexus [21],83.5%
same,inhibition at 750 g/ha,Echinochloa crus-galli [22],98.9%
same,inhibition at 187.5 g/ha,Digitaria sanguinalis [23],0%
same,inhibition at 45 g/ha,Digitaria sanguinalis [24],2.4%
same,inhibition at 45 g/ha,[25],66.7%
same,inhibition at 375 g/ha,Digitaria sanguinalis [26],4.2%
same,inhibition at 93.75 g/ha,Echinochloa crus-galli [27],53.4%
same,inhibition at 1500 g/ha,[28],100%
same,inhibition at 375 g/ha,[29],100%
same,inhibition at 1500 g/ha,Digitaria sanguinalis [30],32.1%
same,inhibition at 93.75 g/ha,Amaranthus retroflexus [31],100%
same,inhibition at 187.5 g/ha,[32],72.9%
same,inhibition at 750 g/ha,Amaranthus retroflexus [33],100%
same,inhibition at 187.5 g/ha,Echinochloa crus-galli [34],63.7%
same,inhibition at 375 g/ha,Echinochloa crus-galli [35],43.5%
same,inhibition at 45 g/ha,Amaranthus retroflexus [36],86.2%
same,inhibition at 375 g/ha,Digitaria sanguinalis [37],100%
same,inhibition at 1500 g/ha,Amaranthus retroflexus [38],100%
same,inhibition at 375 g/ha,Echinochloa crus-galli [39],97.3%
same,inhibition at 1500 g/ha,Echinochloa crus-galli [40],100%
same,inhibition at 45 g/ha,Echinochloa crus-galli [41],34%
same,inhibition at 93.75 g/ha,Amaranthus retroflexus [42],0%
same,inhibition at 93.75 g/ha,Digitaria sanguinalis [43],44.9%
same,inhibition at 93.75 g/ha,Echinochloa crus-galli [44],7%
same,inhibition at 187.5 g/ha,[45],100%
same,inhibition at 187.5 g/ha,Digitaria sanguinalis [46],77.6%
same,inhibition at 1500 g/ha,[47],100%
same,inhibition at 93.75 g/ha,[48],100%
